A short description of data set [1]: Cytotoxicity against Huh7 cells after 24 hrs by MTS assay. Particulars: human. The class given is cell-based, Huh-7. The method, boiled down:
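Nucleoside cytotoxicity in the replicon-bearing Huh-7 cells, measured by MTS assay after 24 h exposure. Result expressed as CC50.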

The test system of data set [2] is Hepatitis C virus. In words: Antiviral activity against HCV genotype 1b in Huh7 cells assessed as inhibition of viral RNA replication after 72 hrs by ribonuclease protection assay. The class given is functional, organism-based, Hepacivirus hominis. Particulars: Huh-7, 72 h. The method, boiled down: (§1)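 Huh-7 (HB-1) cells carrying a subgenomic bicistronic neomycin-resistance replicon from HCV genotype 1b. Compound incubated with cells 24 h or 72 h. Intracellular replicon RNA then quantified by in situ ribonuclease protection. EC50 taken as the mean of at least two separate determinations.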

Data set [3] has as its system Hepatitis C virus. Put plainly: Antiviral activity against HCV genotype 1b in Huh7 cells assessed as inhibition of viral RNA replication after 24 hrs by ribonuclease protection assay. The class given is functional, organism-based, Hepacivirus hominis. Particulars: Huh-7, 24 h. The method, boiled down:
as §1

The text below walks through data of ChEMBL document CHEMBL1149594, “Synthesis and HCV inhibitory properties of 9-deaza- and 7,9-dideaza-7-oxa-2'-C-methyladenosine” (Bioorg Med Chem, 2007).

Structures are written as SMILES.

The molecule `C[C@@]1(O)[C@H](O)[C@@H](CO)O[C@H]1c1coc2c(N)ncnc12` displayed a cytotoxic concentration (CC50) at 24 h in data set [1] of more than 100 µM. The EC50 is 8100 nM in the data set on Hepatitis C virus [2] and 22 µM in the data set with Hepatitis C virus [3].

Molecule `C[C@@]1(O)[C@H](O)[C@@H](CO)O[C@H]1c1c[nH]c2c(N)ncnc12` showed a CC50 at 24 h in data set [1] of more than 100 µM. Also, the 50% effective concentration (EC50) in the data set with Hepatitis C virus [2] was 59700 nM; with Hepatitis C virus [3], more than 100 µM.

For `C[C@@]1(O)[C@H](O)[C@@H](CO)O[C@H]1n1cnc2c(N)ncnc21`, the CC50 at 24 h in data set [1] is more than 100 µM. The concentration giving a half-maximal response (EC50) in the data set with Hepatitis C virus [2] was 200 nM; in the data set with Hepatitis C virus [3] it was 0.25 µM.

As to `C[C@@]1(O)[C@H](O)[C@@H](CO)O[C@H]1n1ccc2c(N)ncnc21` [BETA-2'-C-METHYL-7-DEAZA-ADENOSINE], the CC50 at 24 h in data set [1] was more than 100 µM. Besides, the EC50 with Hepatitis C virus [2] amounted to 110 nM; in the data set with Hepatitis C virus [3], 0.3 µM.

With `CC(C)[C@H](N)C(=O)O[C@@H]1[C@@H](CO)O[C@@H](n2ccc(N)nc2=O)[C@]1(C)O` [VALOPICITABINE], in data set [1], the 50% cytotoxic concentration (CC50) at 24 h is more than 100 µM. In addition, the values for the concentration for a half-maximal effect (EC50) in the data set with Hepatitis C virus [2] and in the data set on Hepatitis C virus [3] were 1500 nM and 7.45 µM, respectively.
